Usually IC50 stands for the point on the concentration scale where inhibition reaches its midpoint. In general, inhibition refers to the share of the control response that was lost under treatment.

A value given as a limit tells only on which side of the number the result lay.

Here are results for 17 compounds from ChEMBL document CHEMBL1156688, “Synthesis and biological activities of a series of 4,5-diaryl-3-hydroxy-2(5H)-furanones” (Eur J Med Chem, 2008).

The nature of assay [1]: Antioxidant activity assessed as inhibition of peroxynitrite-induced evans blue bleaching at 50 uM. Format: functional. The arrangement: scale not given: the % may be the effect or the level left. The essentials: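 Room-temperature assay in 50 mM phosphate-buffered saline, pH 7.4, containing 0.1 mM diethylenetriaminepentaacetic acid, 90 mM NaCl and 5 mM KCl. Test compound, Evans Blue ([…] as printed) and peroxynitrite ([…] as printed) were mixed rapidly. Bleaching was read at 608 nm. Blanks held DMF alone or peroxynitrite degraded for 5 min.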

Assay [2] deals with Human immunodeficiency virus type 1 integrase (Human immunodeficiency virus 1, UniProt Q7ZJM1). The assay is described as follows: Inhibition of HIV1 integrase. The method in brief: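 Wild-type HIV-1 integrase (1 pmol) was tested in a 3′-processing reaction with 0.025 pmol labelled U5A/U5B double-stranded DNA substrate. Buffer was 20 mM Hepes pH 7.2, 10 mM MgCl2, 25 mM NaCl and 1 mM DTT. Oligonucleotides were gel-purified on 18% denaturing acrylamide/urea.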
Human immunodeficiency virus type 1 integrase, sequence (Q7ZJM1 whole entry): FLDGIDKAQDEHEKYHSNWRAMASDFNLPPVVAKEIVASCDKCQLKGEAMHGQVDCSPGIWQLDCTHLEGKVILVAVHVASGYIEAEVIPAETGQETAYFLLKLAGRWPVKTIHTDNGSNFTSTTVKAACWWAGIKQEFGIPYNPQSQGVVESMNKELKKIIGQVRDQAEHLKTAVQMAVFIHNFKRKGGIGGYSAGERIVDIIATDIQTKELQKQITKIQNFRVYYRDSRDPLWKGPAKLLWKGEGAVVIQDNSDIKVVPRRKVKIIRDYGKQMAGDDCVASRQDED

Assay [3] addresses T1, Polyunsaturated fatty acid 5-lipoxygenase (Homo sapiens) (UniProt P09917).
T1 sequence (whole entry): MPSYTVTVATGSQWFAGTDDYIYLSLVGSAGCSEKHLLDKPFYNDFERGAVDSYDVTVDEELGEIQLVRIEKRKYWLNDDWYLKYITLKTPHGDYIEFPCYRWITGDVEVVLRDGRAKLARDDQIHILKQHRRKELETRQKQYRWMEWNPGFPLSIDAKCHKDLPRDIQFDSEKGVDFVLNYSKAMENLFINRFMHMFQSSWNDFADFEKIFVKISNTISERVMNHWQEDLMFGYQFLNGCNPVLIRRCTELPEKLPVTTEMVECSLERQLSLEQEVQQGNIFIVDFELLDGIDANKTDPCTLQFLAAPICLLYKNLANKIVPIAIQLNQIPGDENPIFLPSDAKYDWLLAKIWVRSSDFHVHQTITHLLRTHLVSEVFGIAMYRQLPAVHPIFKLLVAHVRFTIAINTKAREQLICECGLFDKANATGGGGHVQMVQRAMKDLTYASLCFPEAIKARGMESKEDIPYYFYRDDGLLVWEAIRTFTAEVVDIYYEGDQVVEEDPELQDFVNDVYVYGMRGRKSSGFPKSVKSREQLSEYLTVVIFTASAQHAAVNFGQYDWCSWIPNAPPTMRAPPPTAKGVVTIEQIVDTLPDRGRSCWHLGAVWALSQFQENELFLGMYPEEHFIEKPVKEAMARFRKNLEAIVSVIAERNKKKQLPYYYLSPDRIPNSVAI
The assay is described as follows: Inhibition of 5LOX in human whole blood assessed as inhibition of calcium ionophore A-stimulated 5-HETE production at 10 uM. Set-up: scale not given: the % may be the effect or the level left. It is filed as tissue-based. The method in brief:
(§1)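 Fresh heparinized blood from normal volunteers, in 1 mL aliquots, was preincubated 15 min at 37 °C with compound or DMSO vehicle. It was then stimulated with calcium ionophore A23187 for 30 min at 37 °C. Eicosanoids were extracted into ethyl acetate, dried under nitrogen and redissolved in mobile phase. 5-HETE was quantified by reversed-phase HPLC with UV detection.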

For assay [4], the system named is PC-3. The assay is described as follows: Antiproliferative activity against human PC3 cells after 72 hrs by MTT assay. As to conditions: PC-3, 72 h. (In general: Tetrazolium dyes change colour on reduction, which living cells bring about.)
Assay [5] can be described thus: DPPH radical scavenging activity assessed as ratio of drug concentration to DPPH concentration producing 50% decrease in DPPH after 5 mins. It is filed as functional. The method in brief: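 DPPH decay was followed spectrophotometrically at 515 nm, read every 0.02 min, starting from about […] DPPH. ECR50 is the ratio of antioxidant to DPPH concentration giving a 50% fall in DPPH; the methods state 6 min of reaction. Trolox and ascorbic acid served as references.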
(The DPPH test is a chemical assay of radical scavenging.)

Assay [6] addresses T1, Polyunsaturated fatty acid 5-lipoxygenase (Homo sapiens). The assay is described as follows: Inhibition of 5LOX in human whole blood assessed as inhibition of calcium ionophore A-stimulated 5-HETE production at 100 uM. Set-up: scale not given: the % may be the effect or the level left. It is filed as tissue-based. The essentials: as §1
Assay [7] relates to PC-3. The assay is described as follows: Antiproliferative activity against human PC3 cells at 10 uM after 72 hrs by MTT assay. As to conditions: PC-3, 72 h. Format: functional. The essentials:
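PC3 cells were grown in RPMI 1640 with 10% fetal calf serum at 37 °C under 5% CO2. They were plated at 1.8 × 10^4 cells/well and grown 3 days, then serum-starved 24 h to synchronize. Compounds were added in medium with less than 0.1% DMSO. Growth was estimated by colorimetric MTT after 72 h.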

Assay [8] has as its target Prostaglandin G/H synthase 1 (Homo sapiens) (UniProt P23219). The assay is described as follows: Inhibition of COX1 at 100 uM.

Regarding `O=C1OC(c2ccc(OCc3ccccc3)c(OCc3ccccc3)c2)C(c2ccc(F)cc2)=C1O` (configuration not stated), the Activity in assay [1] and in assay [3] was 0% throughout. Moreover, in assay [2], 10 µM corresponded to half-maximal inhibition (IC50).

For the compound `Cc1ccc(-c2cc(C(F)(F)F)nn2-c2ccc(S(N)(=O)=O)cc2)cc1` [CELECOXIB], the IC50 in assay [4] amounted to 48 µM.

Consider `O=C1O[C@H]([C@@H](O)CO)C(O)=C1O`, for which, in assay [1], the Activity was found to be 83.6%. Moreover, in assay [5], the Ratio stood at 0.26.

On to `O=C1OC(c2cc(O)cc(O)c2)C(c2ccc(O)cc2)=C1O` (configuration not stated), for which the Activity in assay [6] amounted to 11.6%; in assay [1] it was 33.1%; in assay [3], 0%. Also, in assay [2], inhibition was half-maximal at 22 µM (IC50). In assay [7], this compound showed an inhibition at 10 µM of 39%. Further, the Ratio in assay [5] turned out to be 0.47.

As for `Cc1c(C)c2c(c(C)c1O)CCC(C)(C(=O)O)O2` (configuration not stated), the Activity in assay [1] was determined as 90%. The Ratio in assay [5] worked out at 0.26.

As to `O=C1OC(c2ccc(F)cc2)C(c2ccc(O)cc2)=C1O` (configuration not stated), the Activity in assay [6] stood at 16.4%; in assay [1], 46.5%; in assay [3] it was 0%. The IC50 in assay [2] was greater than 300 µM. The compound also registered an inhibition in assay [8] of 16.4%. In addition, the Ratio in assay [5] was 0.27.

As for `O=C1OC(c2ccccc2)C(c2ccc(O)cc2)=C1O` (configuration not stated), the Activity was 18.6% in assay [6], 29.4% in assay [1] and 0% in assay [3]. The same compound gave an IC50 in assay [2] greater than 300 µM. The compound further yielded an inhibition in assay [8] of 32.9%. Further, the Ratio in assay [5] is 0.49.

Regarding `O=C1OC(c2ccc(O)c(O)c2)C(c2ccc(O)cc2)=C1O` (configuration not stated), the values for the Activity in assay [6], in assay [1] and in assay [3] were 79.5%, 92% and 35.4%, respectively. 9.2 µM corresponded to half-maximal inhibition in assay [2] (IC50). Besides, 10 µM produced 20% inhibition in assay [7]. Also, the Ratio in assay [5] was 0.25.

In the case of `O=C1OC(c2ccc(OCc3ccccc3)c(OCc3ccccc3)c2)C(c2ccc(O)cc2)=C1O` (configuration not stated), the Activity in assay [1] worked out at 4.9%; in assay [3], 12.7%. The same compound gave an IC50 in assay [2] of 1 µM. Besides, the Ratio in assay [5] stood at 0.71.

For the compound `O=C1OC(c2cc(OCc3ccccc3)cc(OCc3ccccc3)c2)C(c2ccc(O)cc2)=C1O` (configuration not stated), the results for the Activity in assay [1] and in assay [3] were 10.4% and 32%, respectively. Further, the IC50 in assay [2] was greater than 300 µM. Further, in assay [5], the Ratio turned out to be 0.65.

On to `O=C1OC(c2cc(OCc3ccccc3)cc(OCc3ccccc3)c2)C(c2ccc(F)cc2)=C1O` (configuration not stated), for which the Activity in assay [1] and in assay [3] was 0% throughout. For the same compound, the midpoint of inhibition in assay [2], the IC50, lay at 30 µM.

Take `O=C1OCC(c2ccc(O)cc2)=C1O`: in assay [2], the midpoint of inhibition, the IC50, lay at 3.6 µM.

Turning to `O=C1OC(c2ccc(O)cc2)C(c2ccc(F)cc2)=C1O` (configuration not stated), the Activity in assay [6], in assay [1] and in assay [3] was 0% in each case. Half-maximal inhibition in assay [2] (IC50) required 300 µM. The compound further returned an inhibition at 10 µM in assay [7] of 31%.

`O=C1OC(c2ccc(OCc3ccccc3)cc2)C(c2ccc(F)cc2)=C1O` (configuration not stated): the Activity in assay [1] and in assay [3] was 0% throughout. The IC50 in assay [2] is greater than 300 µM.

`O=C1OC(c2ccc(OCc3ccccc3)cc2)C(c2ccc(O)cc2)=C1O` (configuration not stated): the Activity in assay [1] and in assay [3] was 0% in each case. The IC50 in assay [2] was greater than 300 µM. The Ratio in assay [5] is 0.3.

Take `O=C1OC(c2ccc(O)cc2)C(c2ccc(O)cc2)=C1O` (configuration not stated): the Activity in assay [6] turned out to be 27.8%; in assay [1], 44.9%; in assay [3], 0%. Further, half-maximal inhibition in assay [2] (IC50) required 220 µM. The compound also showed an inhibition at 10 µM in assay [7] of 0%. Further, the Ratio in assay [5] was 0.32.

As to `O=C1OC(c2cc(O)cc(O)c2)C(c2ccc(F)cc2)=C1O` (configuration not stated), the figures for the Activity in assay [6], in assay [1] and in assay [3] were 10.7%, 40.9% and 0%, respectively. Also, inhibition in assay [2] was half-maximal at 92 µM (IC50). In addition, in assay [7], the inhibition at 10 µM amounted to 0%.
